The subject of one data set is HT-29. In words: Growth inhibition of human HT-29 cells measured after 96 hrs by Coulter counter based cell counting method. The class given is functional. The following applies: HT-29, 96 h.
Data set [1] is described as follows: Growth inhibition of human YD38 cells measured after 4 days by MTT assay. The class given is functional. The following applies: 96 h. (Tetrazolium assays rely on reduction of a dye to a coloured formazan, in cell work by metabolically active cells.)
Data set [2] in a line: Ratio of IC50 for human HT-29 cells to IC50 for leucine uptake at LAT1 in human HT-29 cells.
Data set [3] can be described thus: Ratio of IC50 for human YD-38 cells to IC50 for leucine uptake at LAT1 in human YD-38 cells.
For data set [4], the target named is T1, Large neutral amino acids transporter small subunit 1 (Homo sapiens, UniProt Q01650). In words: Inhibition of [14C]-L-leucine uptake at LAT1 in human YD-38 cells after 1 hr by liquid scintillation counting. Type of data set: cell-based.
T1 sequence (Q01650 whole entry): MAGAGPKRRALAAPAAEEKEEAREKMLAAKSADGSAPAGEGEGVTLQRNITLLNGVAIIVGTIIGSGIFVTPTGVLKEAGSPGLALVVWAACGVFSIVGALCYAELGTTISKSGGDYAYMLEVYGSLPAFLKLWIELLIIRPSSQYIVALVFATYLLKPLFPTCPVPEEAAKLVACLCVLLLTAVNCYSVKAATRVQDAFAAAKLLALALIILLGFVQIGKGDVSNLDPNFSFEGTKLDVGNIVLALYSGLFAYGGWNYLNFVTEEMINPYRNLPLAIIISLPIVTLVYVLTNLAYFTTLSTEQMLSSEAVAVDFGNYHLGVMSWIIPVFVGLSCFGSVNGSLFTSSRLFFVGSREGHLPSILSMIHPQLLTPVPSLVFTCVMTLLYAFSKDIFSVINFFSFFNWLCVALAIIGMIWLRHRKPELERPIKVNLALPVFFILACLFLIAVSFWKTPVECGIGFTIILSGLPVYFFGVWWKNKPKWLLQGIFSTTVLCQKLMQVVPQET
Data set [5] deals with T1, Large neutral amino acids transporter small subunit 1. In words: Competitive inhibition of [14C]-L-leucine uptake at LAT1 in human MCF7 cells preincubated for 5 mins followed by addition of substrate measured during 5 mins by liquid scintillation counting. The class given is cell-based.
Data set [6] shares this target. In words: Potency index, ratio of IC50 for 2-amino-2-norbornanecarboxylic acid to IC50 for test compound for inhibition of [14C]-L-leucine uptake at LAT1 in human MCF7 cells. Type of data set: cell-based.
Data set [7] concerns MCF7. In words: Antiproliferative activity against human MCF7 cells assessed as reduction in cell viability measured after 72 hrs by resazurin dye-based fluorimetric analysis. Type of data set: functional. The following applies: for IC50: MCF7, 72 h. Summed up: (§1)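 MCF-7 cells were seeded at 2 × 10^4 cells/well on collagen-coated plates and treated one day later. Agents were given alone or combined (25 or 100 µM with 100 µM partner drug) in growth medium for 3 days. Viability was read daily by resazurin fluorescence (ex 560/em 590 nm) and expressed relative to untreated controls.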
(Resazurin is reduced to fluorescent resorufin, in cell work by metabolically active cells.)

Data set [8] has as its system MCF7. In words: Antiproliferative activity against human MCF7 cells assessed as reduction in cell viability at 100 measured after 24 hrs by resazurin dye-based fluorimetric analysis. Type of data set: functional. In short, it runs like this:
as §1

The target in data set [9] is T1, Large neutral amino acids transporter small subunit 1. In words: Inhibition of LAT1 in human MCF7 cells assessed as potentiation of bestatin-induced antiproliferative activity by measuring reduction in cell viability at 100 uM measured after 24 hrs by resazurin dye-based fluorimetric analysis. Summed up:
(§2)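 MCF-7 cells seeded 2 × 10^4/well on collagen-coated plates, treated one day later in growth medium with inhibitor (25 or 100 µM) plus bestatin or cisplatin (100 µM) for up to 3 days. Viability read daily by resazurin fluorescence (ex 560/em 590 nm). Viability is treated relative to untreated control. Mean ± SD, n=3.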

Data set [10] has the same target. In words: Inhibition of LAT1 in human MCF7 cells assessed as potentiation of cisplatin-induced antiproliferative activity by measuring reduction in cell viability at 100 uM measured after 24 hrs by resazurin dye-based fluorimetric analysis. Summed up:
as §2

For data set [11], the system named is MCF7. In words: Antiproliferative activity against human MCF7 cells assessed as reduction in cell viability at 100 measured after 48 hrs by resazurin dye-based fluorimetric analysis. The class given is functional. Summed up: as §1
For data set [12], the target named is T1, Large neutral amino acids transporter small subunit 1. In words: Inhibition of LAT1 in human MCF7 cells assessed as potentiation of bestatin-induced antiproliferative activity by measuring reduction in cell viability at 100 uM measured after 48 hrs by resazurin dye-based fluorimetric analysis. In short, it runs like this: as §2
Data set [13] has the same target. In words: Inhibition of LAT1 in human MCF7 cells assessed as potentiation of cisplatin-induced antiproliferative activity by measuring reduction in cell viability at 100 uM measured after 48 hrs by resazurin dye-based fluorimetric analysis. Summed up:
as §2

The subject of data set [14] is MCF7. In words: Antiproliferative activity against human MCF7 cells assessed as reduction in cell viability at 100 measured after 72 hrs by resazurin dye-based fluorimetric analysis. Type of data set: functional. In short, it runs like this: as §1
In data set [15] the target is T1, Large neutral amino acids transporter small subunit 1. In words: Inhibition of LAT1 in human MCF7 cells assessed as potentiation of bestatin-induced antiproliferative activity by measuring reduction in cell viability at 100 uM measured after 72 hrs by resazurin dye-based fluorimetric analysis. Summed up: as §2
For data set [16] the target is unchanged. In words: Inhibition of LAT1 in human MCF7 cells assessed as potentiation of cisplatin-induced antiproliferative activity by measuring reduction in cell viability at 100 uM measured after 72 hrs by resazurin dye-based fluorimetric analysis. In short, it runs like this: as §2
Data set [17] shares this target. In words: Drug uptake in human MCF7 cells assessed as LAT1 mediated drug transport per mg of protein at 100 uM after 30 mins by HPLC analysis. Type of data set: ADME, cell-based. The following applies: mcf7, 0.5 h. Summed up: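 MCF-7 monolayers were incubated with 100 µM compound in HBSS at 37 °C for 5 or 30 min. Cells got three washes with ice-cold or warm (37 °C) HBSS; in the warm 30 min arm they were washed after 5 min and again after 30 min. Lysates (0.1 M NaOH) were quantified by HPLC-UV against a spiked lysate standard curve and normalised to protein (Bio-Rad assay).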

Activity calls are given as the source filed them. The rule behind the calls is not given here.

For orientation: IC50 means the midpoint of a concentration-inhibition curve.

Regarding `Nc1cc(COc2c(Cl)cc(C[C@H](N)C(=O)O)cc2Cl)c2oc(-c3ccccc3)nc2c1`, the half-maximal inhibitory concentration (IC50) in the data set on HT-29 was 4.1 µM; in data set [1], 69 µM; in [4] it was 0.79 µM. Also, the “Ratio IC50” value in data set [2] and in data set [3] was 68 - 87 throughout.

Regarding `NC1(C(=O)O)CC2CCC1C2` (centres undefined), the IC50 in [5] amounted to 112 µM; in the data set on MCF7 [7] it was 362 µM. Besides, the Ratio IC50 in data set [6] is 6 to 6.2. Further, the Activity entry in the data set on MCF7 [7] was “Dose-dependent effect”; in the data set on MCF7 [8], 13.9%; in data set [9] it was 30.8%; in [10] it was 35.9%; with MCF7 [14], 24.1%; in data set [15], 3.13%. The Activity in data set [16] was found to be 42.7%. Moreover, the outcome (in the data set with MCF7 [11]; in data set [12]; in data set [13]) was inactive. Also, the Drug uptake in [17] came to 11.9 nmol/mg.

Turning to `CC(C)C[C@H](NC(=O)[C@@H](O)[C@H](N)Cc1ccccc1)C(=O)O` [UBENIMEX], the Activity result is “Dose-dependent effect” in the data set with MCF7 [7], 3.4% in the data set with MCF7 [8] and 7.5% with MCF7 [11]. Moreover, in the data set with MCF7 [7], the IC50 is 541 µM. The outcome in the data set with MCF7 [14] was inactive.

The values are drawn from ChEMBL document CHEMBL4425108, “A Selective and Slowly Reversible Inhibitor of l-Type Amino Acid Transporter 1 (LAT1) Potentiates Antiproliferative Drug Efficacy in Cancer Cells” (J Med Chem, 2016).
